Assay outcomes (PubChem)
MrgX1 PAM: allosterically activates human MrgX1 receptor signaling; Q96LB2; MrgX1-HEK293, Fluo-4 calcium flux, FDSS; hits give high values; B-score at 10 µM; 310,000 compounds, 0.63% hits;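 active = plate-corrected calcium response at least 3 library SD above typical, normal starting fluorescence, not activating the receptor alone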;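 note: compound read alongside a low EC10 to EC30 dose of BAM8-22 agonist; peak minus trough fluorescence over baseline measured at the second addition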
Target sequence (Q96LB2 whole entry, looked up): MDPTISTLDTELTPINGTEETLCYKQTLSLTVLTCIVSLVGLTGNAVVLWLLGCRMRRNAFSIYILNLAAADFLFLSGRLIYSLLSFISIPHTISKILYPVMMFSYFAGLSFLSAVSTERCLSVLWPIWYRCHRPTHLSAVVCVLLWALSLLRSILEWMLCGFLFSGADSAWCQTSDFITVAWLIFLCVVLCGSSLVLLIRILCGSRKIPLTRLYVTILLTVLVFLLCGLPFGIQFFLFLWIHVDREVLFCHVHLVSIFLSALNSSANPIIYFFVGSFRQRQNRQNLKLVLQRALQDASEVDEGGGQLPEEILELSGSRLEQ
RGS4 inh: inhibitors of human RGS4. HEK293 M3R/RGS4 inducible, Fluo-4 calcium flux; hits give high values; triggered by carbachol at its EC20. B-score at 10 µM. 310,000 compounds, 0.45% hits;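 active = B-score, a plate-corrected calcium signal, over three deviations above library mean, with baseline fluorescence within five deviations of library mean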;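 note: RGS4 expression induced by doxycycline in cells with stable M3 receptor; B-score is computed from the integrated fluorescence ratio over baseline after carbachol; higher B-score means a larger calcium signal and so more RGS4 inhibition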
Target sequence (P49798 whole entry, looked up): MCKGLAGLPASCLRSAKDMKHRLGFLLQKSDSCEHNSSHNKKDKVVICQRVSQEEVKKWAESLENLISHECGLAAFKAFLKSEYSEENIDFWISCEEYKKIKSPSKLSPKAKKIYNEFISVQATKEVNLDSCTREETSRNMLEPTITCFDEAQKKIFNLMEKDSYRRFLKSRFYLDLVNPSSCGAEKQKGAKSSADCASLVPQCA
MrgX1 agonist: activates human MrgX1 receptor signaling | MrgX1-HEK293 cells, Fluo-4 calcium fluorescence, agonist mode; hits give high values | AID 588627 | 310,000 compounds, 0.44% hits | B-score at 10 µM;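 active = calcium response B-score plate-corrected fluorescence ratio at least 3 library SD, with starting fluorescence B-score inside 5 SD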
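Assay system: stable human MrgX1 HEK293 cell line. Quantity: 15,000 cells per well. Schedule: cells plated overnight, dye loaded 0.5 h 37 °C, 0.5 h room temperature. Detection: Fluo-4 NW calcium-flux fluorescence, kinetic read. Read-out basis: peak-minus-minimum fluorescence over baseline, converted to B scores. Control set: positive and negative control wells on each plate.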
MrgX1 antagonist: blocks BAM8-22 activation of human MrgX1 receptor; MRGX1-HEK293 calcium flux, Fluo-4, BAM8-22 antagonism; hits give low values; 310,000 compounds, 1.3% hits; B-score at 10 µM;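 active = calcium-response B-score plate-corrected more than 3 library SD below zero, starting fluorescence within 5 deviations, no agonist response on first addition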;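 note: peak minus trough fluorescence over baseline after final BAM8-22 challenge near maximal dose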
RGS4 act: RGS4 potentiation or activation | 310,000 compounds, 0.92% hits | B-score at 10 µM | HEK293 M3R/inducible RGS4, carbachol calcium flux Fluo4; hits give low values;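 active = B-score of the integrated calcium signal more than 4 SD below the library mean, with starting fluorescence not abnormally high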;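 note: negative B-score means reduced calcium response which marks RGS4 activation or potentiation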
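test system = HEK293 cells with stable M3R and inducible RGS4 | schedule = recording 10 s baseline at 1 Hz, 100 s post-agonist | technique = Fluo4-AM (2 µM) calcium-flux fluorescence, kinetic read | measure = Agonist-evoked peak-minus-minimum fluorescence over baseline, integrated ratio, B score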
An asterisk follows results filed as active; i = inactive; . = no result shown. This is a sample that favours compounds with a hit; in the whole collection about 3.5% have one here.

SMILES	MrgX1 PAM	RGS4 inh	MrgX1 agonist	MrgX1 antagonist	RGS4 act
CC(=O)Oc1c(C)cc(Cl)cc1C(=O)Nc1ccc([N+](=O)[O-])cc1Cl	i	i	i	-5*	i
COc1ccc(/C=C2\CCCC(C(=O)C(F)(F)F)=C2O)cc1	i	i	i	i	i
Cn1cccc1/C=N\NC(=O)C1COc2ccc(C(C)(C)C)cc2O1 (stereo not given)	8.1*	i	i	i	i
CC(=O)NC(Cc1cccc(C)c1)C(=O)NC1CCN(c2ncccc2[N+](=O)[O-])CC1 (stereo not given)	i	i	i	-4.7*	i
COc1ccc(Cl)cc1NC(=O)CN(C)C(=O)c1ccc(N2CCCCCC2)c([N+](=O)[O-])c1	i	i	i	-6.6*	i
O=C(/C=C/c1ccccc1)Nc1cccc(C(=O)O)c1	i	i	i	-5.6*	i
Cc1cc(NCc2ccccn2)n2ncc(-c3ccc(Cl)cc3)c2n1	i	i	i	i	i
Cn1c(-c2nonc2N)nc2ccccc21	i	i	i	i	i
CCC(C)(C)c1ccc(OCCCC[n+]2cccc(C)c2)c(C(C)(C)CC)c1	.	i	.	.	-8.1*
COc1ccccc1NC(=O)Nc1nc(CC(=O)N2CCN(c3ccccc3F)CC2)cs1	i	i	i	i	-7.1*
Cc1cc(C(=O)N/N=C/c2cccnc2)cs1	i	i	i	i	i
O=C(On1c(-c2ccccc2)nc2ccccc2c1=O)c1ccco1	i	i	i	i	-8.1*
CCOC(=O)c1cnc2c(C)c(Cl)ccc2c1NCCCN1CCOCC1	9.1*	i	i	i	i
O=c1c(/C=N/OCc2ccc(Cl)cc2Cl)c[nH]n1-c1cccc(Cl)n1	i	i	45*	i	i
CC(=O)c1ccc(N2Cc3ccccc3C3(CCOCC3)C2=N)cc1	i	i	i	i	i
O=C(O)CN1C(=O)/C(=C\c2cccc(OCc3ccccc3)c2)SC1=S	i	i	i	i	i
CSc1nc(-c2ccccc2)nn1C(=O)c1ccccc1	i	i	i	i	i
CC(NC(=O)Cc1ccsc1)c1ccc(Cl)cc1Cl (stereo not given)	i	i	i	i	i
COc1ccc(OC)c(Nc2cc(C(=O)NCCCN3CCOCC3)c3ccccc3n2)c1	i	i	i	-5.7*	i
Cc1cc2ncc(C(=O)Nc3ccsc3C(=O)O)c(C)n2n1	i	i	i	i	i
CC(C)Cn1cnc2c(c(-c3ccccc3)c(-c3ccccc3)n2Cc2ccco2)c1=N	i	i	i	i	-11*
Cc1ccc(NC(=O)/C=C\C(=O)NCC(=O)O)cc1	i	i	i	i	i
CCn1cnc2cc(NCc3ccc(OC)cc3)ccc21	i	i	i	i	i
O=C(CNc1cccc(S(=O)(=O)N2CCOCC2)c1)Nc1cccc(Br)c1	i	i	i	i	i
CCN(CCCNC(=O)CCCCn1c(=O)[nH]c2ccccc2c1=O)c1ccccc1	i	i	i	-5*	i
SMILES	MrgX1 PAM	RGS4 inh	MrgX1 agonist	MrgX1 antagonist	RGS4 act
O=C(CNC(=O)c1ccc(Cl)cc1Cl)OCn1nnc2ccccc2c1=O	i	i	i	i	i
COc1ccc(NS(=O)(=O)c2cccc(C(=O)NNC(=O)c3cccn3C)c2)cc1	i	i	i	i	i
O=C(O)c1c2c(nc3ccccc13)/C(=C/c1ccccc1[N+](=O)[O-])CCC2	i	i	i	i	i
C=C1C(=O)O[C@H]2[C@H]1[C@@H](O)CC(=C)[C@@H]1CC(=O)[C@@H](C)[C@H]21	i	6.7*	i	i	i
O=c1c2ccccc2nnn1CSc1nnc(-c2cccc(S(=O)(=O)N3CCCCC3)c2)o1	i	i	i	i	-7.9*
Cc1c(CCOC(=O)c2ccccc2)sc[n+]1CC(=O)c1ccc(Br)cc1	i	i	i	i	-7.9*
CCN=C1SC(C(=O)Nc2cccc(C)c2)CC(=O)N1CC (stereo not given)	i	i	i	i	-7.4*
CC(C[N+](C)(C)C)OC(=O)C1(c2ccccc2)CCCC1 (stereo not given)	i	i	i	i	-10*
O=C1c2cccc3c([N+](=O)[O-])ccc(c23)C(=O)N1c1ccccn1	i	i	i	i	-7.8*
CCC(C)NC(=O)CN1c2cccc3cccc(c23)S1(=O)=O (stereo not given)	i	i	i	i	i
Oc1ccc2ccccc2c1CN1CCN(c2ccccc2F)CC1	.	i	.	.	i
CSc1ccc(/C=C2/C(=N)N3N=C(CC(=O)N4CCCC4)SC3=NC2=O)cc1	i	i	31*	i	i
CCN(CC)Cc1ccccc1Sc1ccccc1	i	i	i	i	-9.2*
CCO[C@@H]1OC(C(=O)N2CCN(Cc3ccc4c(c3)OCO4)CC2)=C[C@H](c2coc3ccccc3c2=O)[C@H]1CCCO	i	i	i	-5.1*	i
Cc1cccc(C)c1NC(=O)CS(=O)CC(=O)NCC1OCCc2ccccc21 (stereo not given)	i	i	i	-4.8*	i
COc1ccc(NC(=O)COc2ccccc2C(=O)NCC(c2ccccc2)N(C)C)cc1Cl (stereo not given)	i	i	i	i	-9.4*
COc1ccccc1NC(=S)NNC(=O)c1ccncc1	i	i	28*	i	i
Cc1cc(N=Nc2c(O)c3ccccc3[nH]c2=O)ccc1N=Nc1ccc(C(=O)N(C)C)cc1	.	i	.	.	-7.8*
O=C(NCc1ccc2c(c1)OCO2)c1ccc(Br)cc1	i	i	i	i	i
CCCOC(=O)c1ccc(NC(=O)C2C3C=CC(O3)C2C(=O)O)cc1 (stereo not given)	7.9*	i	i	i	i
C=CCN1C(=O)[C@@H]2Cc3c([nH]c4ccccc34)C(c3ccc(O)cc3)N2C1=S (stereo not given in full)	i	i	i	-5.3*	i
N#C/C(=C/c1ccc(F)cc1)c1nnc(NC(=O)c2ccccc2)s1	i	i	i	i	i
O=C1N/C(=C\c2ccc(N3CCOCC3)c(F)c2)C(=O)N1Cc1ccccc1	i	i	i	-8.6*	i
CCc1nnc(NS(=O)(=O)c2ccc(N=Cc3c(C)[nH]n(-c4cccc(Cl)c4)c3=O)cc2)s1	i	i	i	i	i
